Hits are enriched below; roughly 1.8% of the tested compounds scored in any of these assays.
HTRA1 inh – inhibitors of human serine peptidase HTRA1. Q92743. recombinant HTRA1, FP-rhodamine activity-based probe, fluorescence polarization. inhibition, % at 5.96 µM. actives 0.5% (n = 340,000). AID 504803; in the data active means inhibition above about 36%;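 further: 0% = enzyme with DMSO and 100% = wells lacking enzyme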
ARNT TACC3 PPI – disrupts binding between human ARNT and TACC3. Q9Y6A5. AlphaScreen His-ARNT PAS-B/GST-TACC3 binding, luminescence; TACC3 fragment carries E629A point mutation. inhibition, % at 9.99 µM. actives 0.66% (n = 390,000). AID 623870;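 active means mean inhibition of replicates at least 50% and at least half of replicates each reaching 50%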;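 further: 0% = complete ARNT plus TACC3 wells and 100% = ARNT alone without TACC3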
ABHD4 inh – inhibitors of mouse ABHD4; purified mABHD4, FP-Rh probe fluorescence polarization; Q8VD66; actives 0.54% (n = 370,000); AID 720543; inhibition, % at 8.92 µM;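 active means inhibition exceeding the mean over every tested compound plus 3 SD, cut at about 30% in these data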;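 further: 0% = plate median of compound wells and 100% = S159A mutant with DMSO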
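Assay system: wild-type mouse ABHD4 protein; compound: single nominal dose of 8.92 µM, 0.89% DMSO final; schedule: 45 min + 60 min at 25 °C; measured by: FP readout, ex 525 nm / em 598 nm; evaluation: % inhibition of FP-Rh probe binding versus controls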
TCR CD3 inh – human TCR-CD3 binding inhibition; TAMRA-labeled TCR probe fluorescence, biochemical; inhibition, % at 9.4 µM; actives 0.37% (n = 360,000); AID 651800; in the data active means inhibition above about 19%;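 further: recombinant mutant TCR 2C K166C tagged with TAMRA read by polarization; 0% = receptor in buffer alone and 100% = receptor with positive control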
SIAE inh – inhibitors of human sialic acid acetylesterase SIAE; Q9HAT2; SIAE FP-Rh probe binding, fluorescence polarization; inhibition, % at 9.66 µM; actives 0.69% (n = 370,000);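 active means inhibition above a cutoff: mean of compounds within the control limits plus 3 SD of those, cut at about 17% in these data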;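 further: 0% = plate median of compound wells and 100% = probe without SIAE protein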
Target sequence (Q9HAT2 whole entry, looked up): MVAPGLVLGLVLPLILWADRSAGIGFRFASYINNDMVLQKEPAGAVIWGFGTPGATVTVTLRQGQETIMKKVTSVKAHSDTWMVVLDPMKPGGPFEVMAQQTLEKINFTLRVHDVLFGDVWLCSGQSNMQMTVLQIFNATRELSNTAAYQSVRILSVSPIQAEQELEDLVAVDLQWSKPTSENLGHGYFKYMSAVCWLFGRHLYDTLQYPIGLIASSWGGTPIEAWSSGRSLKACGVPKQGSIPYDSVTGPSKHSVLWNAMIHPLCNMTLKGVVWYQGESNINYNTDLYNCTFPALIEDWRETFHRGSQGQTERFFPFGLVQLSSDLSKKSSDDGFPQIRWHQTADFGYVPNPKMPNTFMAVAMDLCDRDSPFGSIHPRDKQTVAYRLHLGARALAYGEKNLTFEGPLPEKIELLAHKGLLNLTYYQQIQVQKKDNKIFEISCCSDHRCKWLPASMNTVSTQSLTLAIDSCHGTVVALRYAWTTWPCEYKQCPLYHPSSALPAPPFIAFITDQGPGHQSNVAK
mABHD4 conf – confirmation of mouse ABHD4 inhibitors. purified mABHD4, FP-Rh probe fluorescence polarization. inhibition, % at 8.92 µM. shares compounds with ABHD4 inh. actives 55% (n = 1,800);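 active means mean inhibition across replicates above the hit cutoff set in the primary screen, cut at about 30% in these data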;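 further: 0% = wild-type ABHD4 with DMSO and 100% = catalytically dead S159A mutant with DMSO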
* = called active by the depositor.

What do the screens show for `CC1=C(CCN2CCN(C3CCCC3)C(CCO)C2)C(C)(C)CCC1` (configuration not stated)?
HTRA1 inh: -9; ARNT TACC3 PPI: -4; ABHD4 inh: 61*; TCR CD3 inh: -2; SIAE inh: 2; mABHD4 conf: -12

Results for C[C@H]1CN([C@@H](C)CO)C(=O)c2cc(Br)cnc2O[C@H]1CN(C)C(=O)c1ccccc1 ?
ARNT TACC3 PPI: -3

How did O=C(NNC(=S)NC1CCCCC1)c1sc2ccccc2c1Cl do in these assays?
HTRA1 inh: 9; ARNT TACC3 PPI: -1; ABHD4 inh: 31*; TCR CD3 inh: 6; SIAE inh: 12; mABHD4 conf: 22

How did CCC(=O)N1[C@H](CO)[C@H]2c3ccccc3N(C(=O)c3cccc(OC)c3)C[C@H]21 do in these assays?
ARNT TACC3 PPI: 0

How did C[C@@H]1ON(C)[C@H]2C[C@H]3c4[nH]c5c(-c6ccc(C(F)(F)F)cc6)cccc5c4CCN3C(=O)[C@@H]12 do in these assays?
ABHD4 inh: 30*; TCR CD3 inh: 1; SIAE inh: -7; mABHD4 conf: 29

What do the screens show for `CCC(=O)N(C)C[C@@H]1Oc2cc(-c3ccccc3F)ccc2S(=O)(=O)N([C@@H](C)CO)C[C@@H]1C`?
ARNT TACC3 PPI: -1

Results for CC(C)(C)c1ccc(/C=C2\Oc3cc(OC(=O)N4CCOCC4)ccc3C2=O)cc1 ?
HTRA1 inh: -2; ARNT TACC3 PPI: 3; ABHD4 inh: 67*; TCR CD3 inh: 1; SIAE inh: -4; mABHD4 conf: 57*

What do the screens show for `O=C(CSc1nc2ccccc2o1)N/N=C/c1ccccc1`?
HTRA1 inh: 16; ARNT TACC3 PPI: -5; ABHD4 inh: 7; TCR CD3 inh: 4; SIAE inh: 6

How did C[C@H]1CN([C@@H](C)CO)C(=O)Cc2cc(NC(=O)C3CCCCC3)ccc2O[C@H]1CN(C)C(=O)Nc1ccccc1 do in these assays?
ARNT TACC3 PPI: -7

Results for O=C(N/N=C/c1cccc([N+](=O)[O-])c1)c1c[nH]c2ccccc12 ?
HTRA1 inh: -17; ARNT TACC3 PPI: 0; ABHD4 inh: -4; TCR CD3 inh: -2; SIAE inh: -4

How did O=[N+]([O-])c1cc([N+](=O)[O-])c2nonc2c1Nc1ccccc1O do in these assays?
HTRA1 inh: 12; ARNT TACC3 PPI: 3; ABHD4 inh: 27; TCR CD3 inh: 5; SIAE inh: 4

How did S=C(N/N=C/c1ccc2ncccc2c1)Nc1cccnc1 do in these assays?
HTRA1 inh: -3; ARNT TACC3 PPI: -2; ABHD4 inh: 0; TCR CD3 inh: -9; SIAE inh: -5

How did CCCC1=Nc2cc(C(=O)N3CCCC3)ccc2Sc2ccc(C)cc21 do in these assays?
HTRA1 inh: -37; ARNT TACC3 PPI: 1; ABHD4 inh: 32*; TCR CD3 inh: 0; SIAE inh: -5; mABHD4 conf: 27

What do the screens show for `CC(/C=N/Nc1nc2ccccc2[nH]1)=C\c1ccccc1`?
HTRA1 inh: 13; ARNT TACC3 PPI: 3; ABHD4 inh: 42*; TCR CD3 inh: -3; SIAE inh: 11; mABHD4 conf: 44*

What do the screens show for `O=Cc1cc(OCc2ccccc2)ccc1[B-](F)(F)F`?
HTRA1 inh: 0; ARNT TACC3 PPI: 4; ABHD4 inh: 45*; TCR CD3 inh: 5; SIAE inh: 8; mABHD4 conf: 43*

Results for Cn1cnc(S(=O)(=O)N[C@H]2C=C[C@@H](CC(=O)NCC3CC3)O[C@@H]2CO)c1 ?
ARNT TACC3 PPI: -23

Results for O=C(COc1ccccc1Cl)NC(=S)Nc1ccccc1N1CCCC1 ?
HTRA1 inh: -7; ARNT TACC3 PPI: 22; ABHD4 inh: 41*; TCR CD3 inh: 13; SIAE inh: 4; mABHD4 conf: -8

Results for CCN=c1scc(C)n1/N=C/c1cc(Br)c(O)c(Br)c1 ?
HTRA1 inh: 27; ARNT TACC3 PPI: 13; ABHD4 inh: 55*; TCR CD3 inh: 3; SIAE inh: 12; mABHD4 conf: 66*

Results for Cc1cccc(Nc2nc(NCc3ccco3)c3ccccc3n2)c1 ?
HTRA1 inh: -25; ARNT TACC3 PPI: 6; ABHD4 inh: 39*; TCR CD3 inh: 6; SIAE inh: 23*; mABHD4 conf: 46*

What do the screens show for `CO[C@@H]1CC[C@H]2CCN(C)C(=O)[C@H](C)CN(C)C(=O)c3cc(C#N)ccc3OC[C@@H]1O2`?
ARNT TACC3 PPI: -7

How did CCOCCCNC(=O)CN1C(=O)CSc2ccc(S(=O)(=O)N3CCOCC3)cc21 do in these assays?
HTRA1 inh: 7; ARNT TACC3 PPI: -2; ABHD4 inh: 4; TCR CD3 inh: 0; SIAE inh: 0

Results for Cc1cc(C)cc(NCc2cc3c(cc2[N+](=O)[O-])OCO3)c1 ?
HTRA1 inh: 6; ARNT TACC3 PPI: 2; ABHD4 inh: 31*; TCR CD3 inh: 9; SIAE inh: 11; mABHD4 conf: 14

How did C[C@@H]1CN([C@H](C)CO)S(=O)(=O)c2ccc(/C=C/c3ccccc3)cc2O[C@H]1CN(C)Cc1cncnc1 do in these assays?
ARNT TACC3 PPI: -4

What do the screens show for `Cc1noc(C)c1NC(=O)Nc1ccc2c(c1)C(=O)N([C@H](C)CO)C[C@@H](C)[C@H](CN(C)Cc1ccc(Oc3ccccc3)cc1)O2`?
ARNT TACC3 PPI: 0

What do the screens show for `N#C/C(=C\c1cccnc1)C(=O)Nc1ccc(O)cc1F`?
HTRA1 inh: 23; ARNT TACC3 PPI: -13; ABHD4 inh: 67*; TCR CD3 inh: -19; SIAE inh: 11; mABHD4 conf: 11

How did O=C(COC(=O)c1cc(S(=O)(=O)N2CCCC2)ccc1O)Nc1ccc(SC(F)F)cc1 do in these assays?
HTRA1 inh: -23; ARNT TACC3 PPI: -4; ABHD4 inh: 31*; TCR CD3 inh: 2; SIAE inh: -20; mABHD4 conf: 17

Results for OC(COc1ccccc1)CN1CCCCC1 (configuration not stated) ?
HTRA1 inh: 2; ARNT TACC3 PPI: -6; ABHD4 inh: -4; TCR CD3 inh: 1; SIAE inh: 0

Results for CC(CN1CCN(Cc2ccccc2)CC1)c1ccccc1 (configuration not stated) ?
HTRA1 inh: -3; ARNT TACC3 PPI: 3; ABHD4 inh: 30*; TCR CD3 inh: -7; SIAE inh: 1; mABHD4 conf: 6

Results for O=C(O)c1cc([N+](=O)[O-])c(NCCC2=CCCCC2)c([N+](=O)[O-])c1 ?
HTRA1 inh: -6; ARNT TACC3 PPI: -5; ABHD4 inh: 55*; TCR CD3 inh: 0; SIAE inh: 6; mABHD4 conf: 66*

What do the screens show for `O=C(C[C@@H]1C=C[C@H](NC(=O)c2cccc(F)c2)[C@@H](CO)O1)NCc1ccc(Oc2ccccc2)cc1`?
ARNT TACC3 PPI: -34

How did O=C(N1CCc2ccccc2C1)n1cc(C(O)(c2ccccc2)c2ccccc2)nn1 do in these assays?
ABHD4 inh: 86*; SIAE inh: -10; mABHD4 conf: 69*
